# Source: PubChem
# In the library only some 2% were active in any assay of this set; here they are far more common.
# HGIII-sPLA2 inh: human group III sPLA2 inhibitors, primary screen, biochemical, QFRET, BODIPY PC-A2 liposome substrate. Group 3 secretory phospholipase A2 (Homo sapiens), Q9NZ20. QFRET BODIPY PC-A2 liposome hydrolysis, fluorescence. inhibition, % at 12.2 µM. 0.56% of 370,000 active. AID 743126, 2013;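 active = inhibition above mean plus 3 SD of compounds lying within the high and low control bounds, cut at about 19% in these data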;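 also: 0% = median of test compound wells and 100% = no enzyme DMSO wells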
# Target sequence (Q9NZ20 whole entry, looked up): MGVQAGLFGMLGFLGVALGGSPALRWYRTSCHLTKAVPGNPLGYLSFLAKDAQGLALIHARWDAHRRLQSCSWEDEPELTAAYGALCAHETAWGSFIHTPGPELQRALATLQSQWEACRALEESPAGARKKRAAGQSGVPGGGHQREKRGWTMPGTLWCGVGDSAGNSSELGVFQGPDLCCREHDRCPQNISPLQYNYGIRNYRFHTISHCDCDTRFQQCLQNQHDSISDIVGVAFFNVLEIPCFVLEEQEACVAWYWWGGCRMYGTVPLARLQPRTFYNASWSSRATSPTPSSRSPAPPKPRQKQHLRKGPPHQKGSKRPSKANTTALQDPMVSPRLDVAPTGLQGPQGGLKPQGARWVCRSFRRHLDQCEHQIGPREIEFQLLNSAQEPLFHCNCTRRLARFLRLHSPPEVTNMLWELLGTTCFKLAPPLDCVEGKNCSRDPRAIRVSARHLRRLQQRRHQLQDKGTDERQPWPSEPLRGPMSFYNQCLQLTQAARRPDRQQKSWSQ
# SR-BI HDL uptake: inhibitors of SR-BI mediated HDL lipid uptake, primary screen, ldlA[mSR-BI] cells, fluorescence, single point. ldlA[mSR-BI] CHO cells, DiI-HDL uptake fluorescence, 3 h. AID 488896, 2010. 0.96% of 320,000 active. inhibition, % at 12.5 µM;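 active = mean replicate inhibition of at least 70% and a set share of replicates each scoring 70 or more; inconclusive = meets just one of the two criteria; inactive = fails both criteria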;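 also: 0% = median of neutral control wells and 100% = median of positive control wells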
# XiGFP reactiv: activators of inactive X chromosome reactivation, primary screen, imaging, XiGFP fibroblasts, GFP high-content imaging, set 2. XiGFP mouse fibroblasts, % GFP-positive cells imaging, 3 d; cells co-treated with 5-aza-dC sensitizer; scaled so ellipticine positive control = 100%. activation, % at 7.58 µM. 0.055% of 360,000 active;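 active = mean normalized replicate activation at least 10% and every replicate at or above 10%; inconclusive = only one of the two criteria met; inactive = mean below 10% and not all replicates reach 10%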;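 also: 0% = median of on-plate neutral control wells and 100% = ellipticine 6 µM median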
#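 Assay system: SV40-immortalized XiGFP fibroblast cells, line 68-5-11; buffer or medium: DMEM plus 5-aza-dC sensitizer; compound: one concentration, pinned; timing: compounds 3 days, fix/stain 15 min at room temperature; benchmarks: positive control ellipticine, 6 µM final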
# NSD2 inh: NSD2 histone methyltransferase inhibitors, primary screen, biochemical, AlphaScreen, single concentration, set 2. Histone-lysine N-methyltransferase NSD2 (Homo sapiens), O96028. NSD2 peptide methylation, 120 min. inhibition, % at 12.5 µM. 0.54% of 310,000 active; in the data active = inhibition above about 50%
# ARNT TACC3 PPI: disruptors of ARNT/TACC3 protein interaction, primary screen, biochemical, AlphaScreen, single concentration; AlphaScreen His-ARNT PAS-B/GST-TACC3 binding, luminescence; TACC3 fragment carries E629A point mutation; inhibition, % at 9.99 µM; Transforming acidic coiled-coil-containing protein 3 (Homo sapiens), Q9Y6A5; 0.66% of 390,000 active;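 active = mean inhibition of replicates at least 50% and at least half of replicates each reaching 50%; inconclusive = half or more replicates reach 50% but mean below 50%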;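 also: 0% = complete ARNT plus TACC3 wells and 100% = ARNT alone without TACC3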
# SR-BI DiI-HDL act: activators of SR-BI mediated DiI-HDL uptake, primary screen, ldlA[mSR-BI] CHO cells, DiI fluorescence. 0.096% of 320,000 active. 3 h; 100 = double the neutral-control signal. activation, % at 12.5 µM. AID 504775, 2011;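 active = mean replicate activation of at least 60% and every replicate at or above 60%; inconclusive = mean or all-replicate condition met, but not both; inactive = mean below 60% and not all replicates reaching 60%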;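 also: 0% = median plate neutral-control signal and 100% = twice that signal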
#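 Material – SR-BI-overexpressing, LDLR-lacking CHO cells · Medium – BSA-supplemented, HEPES-buffered Ham's F12, pH 7.4 · Doses – single concentration · Times – compound with DiI-HDL co-incubation, 3 h at 37 °C · Measured by – bottom-read fluorescence, 550/595 nm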
# AlphaScreen art: AlphaScreen signal interference with preloaded methylated product, dose response, artefact control for NSD2 inhibitor project, biochemical, cherry-picked samples. shares compounds with NSD2 inh. AlphaScreen artifact counterscreen, preloaded methylated H4 peptide. AC35, µM (top dose mostly 10 µM), for inactives: at the highest dose activity change, negative = signal loss. 9.4% of 1,500 active. AID 1053174, 2014; call rule not given here
# * hit, by the source's call; ? = inconclusive; / = not tested or not shown; + = active, no number.
SMILES,HGIII-sPLA2 inh,SR-BI HDL uptake,XiGFP reactiv,NSD2 inh,ARNT TACC3 PPI,SR-BI DiI-HDL act,AlphaScreen art
COCc1cn(CC[C@H]2CC[C@@H](NC(=O)c3ccncc3)[C@H](CO)O2)nn1,/,/,0.1,/,-47.3,/,/
CN(C)S(=O)(=O)c1cccc(NC(=S)N/N=C/c2cccc(O)c2)c1,-9.3,33.0,0.0,-3.0,16.9,-33.0,/
COCCCNCCOCCSc1ccc(Cl)cc1,0.7,-10.0,-0.1,2.4,/,10.0,/
Cc1c(-c2ccc(/C=N/NC(=O)C(=O)Nc3ccccc3F)o2)cccc1[N+](=O)[O-],5.7,/,0.0,64.2*,/,/,-3.4%
COc1ccc(S(=O)(=O)Nc2ccc3c(c2)C(=O)N([C@@H](C)CO)C[C@H](C)[C@H](CN(C)CC2CCCCC2)O3)cc1,/,/,0.1,/,-4.1,/,/
Cc1cc2nc3c(nc2cc1C)C1(C(=O)O)CCC3(C)C1(C)C (configuration not stated),5.0,-1.7,/,6.1,-10.7,1.7,/
Cc1ccc(C)c(N2CCN(S(=O)(=O)c3c(C)noc3C)CC2)c1,1.9,55.2,0.0,-9.8,2.3,-55.2,/
CCOC(=O)c1cccc(P(C)(C)=O)c1,1.6,-14.3,-0.1,78.6*,-9.2,33.2,2.4%
C[C@@H]1CN([C@H](C)CO)C(=O)CCCn2nncc2CO[C@@H]1CN(C)C(=O)c1cc(-c2ccccc2)on1,1.8,/,-0.2,/,6.1,/,/
Cc1ccccc1CN1CCN(C(=O)c2ccco2)CC1,0.2,-132.9,0.3,56.1*,-5.3,?,-5.4%
Cc1ccc(C(=O)Nc2ccc(NC(=O)c3ccc(C)o3)cc2)o1,2.1,/,0.1,0.9,-2.2,/,/
Cc1ccc(O)c(NC(=O)c2cc3nc4c(c(C(F)(F)F)n3n2)CCc2ccccc2-4)c1,9.8,0.2,/,69.8*,-1.9,-0.2,-3.8%
C[C@@H]1CN([C@@H](C)CO)S(=O)(=O)c2ccc(-c3cccc(C(=O)N(C)C)c3)cc2O[C@@H]1CN(C)C(=O)Nc1ccc(F)cc1,/,/,-0.1,/,2.3,/,/
CC(=O)c1ccc(NC(=S)NCCc2cccc(Cl)c2)cc1,-19.1,6.6,0.5,53.4*,3.3,-6.6,-1.8%
COc1ccc(S(=O)(=O)Nc2ccc3c(c2)CC(=O)N([C@H](C)CO)C[C@@H](C)[C@H](CN(C)C(=O)Nc2ccc(C(F)(F)F)cc2)O3)cc1,/,/,-0.1,/,-7.8,/,/
COC(=O)C1=CO[C@@H](O)C2C(CO)=CCC12 (some centres not stated),1.9,-13.7,0.5,/,-2.9,13.7,/
CC(=O)Nc1ccc(CN2CCN(CCc3ccccc3)C(CCO)C2)cc1 (configuration not stated),0.4,-0.8,0.7,-2.1,10.0,0.8,/
NC(=O)c1[nH]cnc1N=NN(CCO)Cc1ccccc1,-2.2,/,0.4,68.7*,/,/,-1.9%
CN(C)Cc1csc(NC(=O)Nc2cccc(Cl)c2)n1,-3.9,/,0.1,74.3*,/,/,-4.4%
COc1cc(/C=C2\SC(N)=NC2=O)cc(Cl)c1O,5.1,-18.0,0.0,67.7*,6.1,18.0,-3.8%
CN1C(=O)c2cc(NC(=O)c3ccc(F)c(F)c3)ccc2OC[C@H]2O[C@@H](CC(=O)N[C@H]3CCN(Cc4ccccc4)C3)CC[C@H]21,/,/,0.1,/,1.8,/,/
C#CCOCCOCCOCCNc1nc(N2CCN(C(=O)C(Cc3ccc(O)cc3)n3cc(C(N)C(C)CC)nn3)CC2)nc(N2CCN(C(=O)C(Cc3ccc(O)cc3)n3cc(C(N)C(C)CC)nn3)CC2)n1 (configuration not stated),-19.8,-18.6,0.1,/,17.0,18.6,/
COc1ccc(NC2CCCN(C(=O)c3ccccc3N3CCOCC3)C2)cc1OC (configuration not stated),4.7,-20.0,0.2,72.4*,-0.5,20.0,1.4%
Cn1c(=S)n(CCC(=O)O)c2ccccc21,0.4,-21.1,0.0,-6.4,-4.5,21.1,/
CCOc1ccc(NC2=C(OC)C(=O)c3ccccc3C2=O)cc1,3.3,-24.1,-0.1,53.0*,38.9,24.1,3.74µM*
SMILES,HGIII-sPLA2 inh,SR-BI HDL uptake,XiGFP reactiv,NSD2 inh,ARNT TACC3 PPI,SR-BI DiI-HDL act,AlphaScreen art
CCN1/C(=C/C(C)=O)Sc2ccc(OC)cc21,0.8,-4.8,/,0.6,5.5,4.8,/
NNC(=O)c1cc(O)c(O)c(O)c1,5.5,-17.2,0.4,+,43.8,21.8,-10.6%
C=CCN(CC=C)Cc1c(O)ccc2c1oc(=O)c1ccccc12,5.7,18.4,/,51.3*,21.9,-18.4,11.3%
O=C(C[C@H]1C[C@H]2c3cc(NC(=O)NC4CCCC4)ccc3O[C@H]2[C@H](CO)O1)NCc1cc(F)ccc1F,/,/,-0.1,/,4.1,/,/
CCN(C(=O)CSc1nc2cc(C(=O)O)ccc2c(=O)n1-c1ccccc1F)C1CCS(=O)(=O)C1 (configuration not stated),4.7,-17.2,-0.1,-4.1,-3.5,17.2,/
C/C(=N\NC(=O)COc1ccccc1-c1ccccc1)c1cccnc1,-15.0,-26.2,0.0,0.9,7.3,26.2,/
Cc1cc(OCCn2nc(C(=O)O)c3ccccc3c2=O)ccc1C(C)C,5.7,/,0.0,90.5*,-2.2,/,-2.7%
CCc1nnc(NC(=O)COc2ccc3c(c2)OCO3)s1,3.6,/,-0.1,99.9*,-1.8,/,-1.4%
CC(=O)NC1CC2CCCC(C1)N2C(=O)Nc1ccc(Cl)c(C(F)(F)F)c1 (configuration not stated),-0.4,-11.8,/,/,-6.5,11.8,/
O=C(Nc1ccccn1)c1ccc2c(=O)n3c(nc2c1)CCCCC3,-3.2,33.2,0.0,60.8*,3.6,-33.2,-1.3%
CC1=C(C#N)c2nc(N)c(C#N)c(C)c2/C1=C\c1ccc(-c2ccccc2C(=O)O)o1,-13.0,7.9,0.0,81.9*,18.5,-7.9,-11.9%
COc1ccccc1CN1CC(C(=O)NC2CCOCC2)CCC1=O (configuration not stated),2.2,-9.5,0.0,-1.0,-9.8,9.5,/
Cc1ccccc1NCc1ccc(O)c2ncccc12,12.9,-21.2,/,0.6,-128.7,21.2,/
